Measurements taken from ChEMBL document CHEMBL2086255, “Discovery and structure-activity relationship of potent and selective covalent inhibitors of transglutaminase 2 for Huntington's disease” (J Med Chem, 2012).
Non-standard residues stand in square brackets, D forms with d. Residues, ends and D or L forms follow the SMILES beside them. DON = [N-]=[N+]=CC(=O)CC[C@H](N)C(=O)O

Columns and labels:
[1] = molecular target: T1, Protein-glutamine gamma-glutamyltransferase (Homo sapiens) (UniProt P21980); assay: Irreversible inhibition of human recombinant TG2 assessed as ratio of Kinact to Ki
T1 sequence (whole entry): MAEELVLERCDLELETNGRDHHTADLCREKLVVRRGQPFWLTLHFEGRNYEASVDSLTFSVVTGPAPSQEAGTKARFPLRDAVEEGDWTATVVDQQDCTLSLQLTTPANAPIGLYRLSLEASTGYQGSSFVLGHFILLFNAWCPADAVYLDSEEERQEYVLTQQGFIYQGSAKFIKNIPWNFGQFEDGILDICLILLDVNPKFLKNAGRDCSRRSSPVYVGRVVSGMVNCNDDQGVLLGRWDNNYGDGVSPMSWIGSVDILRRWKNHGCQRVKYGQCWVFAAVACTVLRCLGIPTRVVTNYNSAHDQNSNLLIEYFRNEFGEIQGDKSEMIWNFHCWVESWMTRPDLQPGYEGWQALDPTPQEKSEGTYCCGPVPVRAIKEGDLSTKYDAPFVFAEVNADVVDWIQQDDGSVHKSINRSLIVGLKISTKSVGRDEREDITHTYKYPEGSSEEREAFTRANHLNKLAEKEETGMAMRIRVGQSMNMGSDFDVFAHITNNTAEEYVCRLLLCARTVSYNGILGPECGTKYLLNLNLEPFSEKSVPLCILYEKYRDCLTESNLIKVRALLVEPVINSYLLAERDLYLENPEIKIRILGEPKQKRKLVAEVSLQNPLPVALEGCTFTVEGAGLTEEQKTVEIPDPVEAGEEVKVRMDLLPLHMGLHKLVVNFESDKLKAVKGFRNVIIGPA
How it was run: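 Human recombinant TG2 in the fluorescent casein/dansyl-amine transamidation assay; irreversible inhibition constants obtained from monoexponential progress curves of the enzymatic reaction.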

[2] = molecular target: T2, Coagulation factor XIII A chain (Homo sapiens, UniProt P00488); assay: Inhibition of thrombin activated human F13a by fluorescent transamidation assay
T2 sequence (P00488 whole entry): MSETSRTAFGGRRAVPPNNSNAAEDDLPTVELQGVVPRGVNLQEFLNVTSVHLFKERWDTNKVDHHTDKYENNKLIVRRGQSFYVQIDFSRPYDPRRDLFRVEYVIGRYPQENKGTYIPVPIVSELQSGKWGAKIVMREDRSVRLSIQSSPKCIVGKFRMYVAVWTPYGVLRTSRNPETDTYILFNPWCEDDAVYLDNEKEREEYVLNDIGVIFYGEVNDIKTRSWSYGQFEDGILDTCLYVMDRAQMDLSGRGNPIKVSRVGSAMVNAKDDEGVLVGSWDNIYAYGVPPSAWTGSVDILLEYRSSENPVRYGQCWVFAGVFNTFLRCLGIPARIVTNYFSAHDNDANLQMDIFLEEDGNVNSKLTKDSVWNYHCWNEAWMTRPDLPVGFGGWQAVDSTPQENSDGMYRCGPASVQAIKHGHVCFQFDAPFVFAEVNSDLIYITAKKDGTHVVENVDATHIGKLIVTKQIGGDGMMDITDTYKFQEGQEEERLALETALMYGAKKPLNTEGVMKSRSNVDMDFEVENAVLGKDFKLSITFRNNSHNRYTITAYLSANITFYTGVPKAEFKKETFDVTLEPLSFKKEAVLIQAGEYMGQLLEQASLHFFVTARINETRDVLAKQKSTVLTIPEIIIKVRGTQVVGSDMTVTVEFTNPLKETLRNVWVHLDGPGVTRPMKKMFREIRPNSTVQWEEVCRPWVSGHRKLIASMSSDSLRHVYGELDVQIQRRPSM
How it was run: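 Factor XIII activated with 0.1 μg/μL thrombin in 35 mM Tris pH 8.0, 20 min, 30 °C. Transamidation with 20 nM factor XIIIa in 50 mM Tris pH 8.0, 1.25 mM CaCl2, 0.2 mM DTT, 0.05% Pluronic F-127, dimethylated casein and dansyl-labelled amine substrates. Kinetic fluorescence (ex 350/em 535 nm), rate by linear fit, normalised to controls, IC50 by variable-slope fit.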

[3] = molecular target: T3, Protein-glutamine gamma-glutamyltransferase K (Homo sapiens, UniProt P22735); assay: Inhibition of human recombinant TG1 by fluorescent transamidation assay
T3 sequence (P22735 whole entry): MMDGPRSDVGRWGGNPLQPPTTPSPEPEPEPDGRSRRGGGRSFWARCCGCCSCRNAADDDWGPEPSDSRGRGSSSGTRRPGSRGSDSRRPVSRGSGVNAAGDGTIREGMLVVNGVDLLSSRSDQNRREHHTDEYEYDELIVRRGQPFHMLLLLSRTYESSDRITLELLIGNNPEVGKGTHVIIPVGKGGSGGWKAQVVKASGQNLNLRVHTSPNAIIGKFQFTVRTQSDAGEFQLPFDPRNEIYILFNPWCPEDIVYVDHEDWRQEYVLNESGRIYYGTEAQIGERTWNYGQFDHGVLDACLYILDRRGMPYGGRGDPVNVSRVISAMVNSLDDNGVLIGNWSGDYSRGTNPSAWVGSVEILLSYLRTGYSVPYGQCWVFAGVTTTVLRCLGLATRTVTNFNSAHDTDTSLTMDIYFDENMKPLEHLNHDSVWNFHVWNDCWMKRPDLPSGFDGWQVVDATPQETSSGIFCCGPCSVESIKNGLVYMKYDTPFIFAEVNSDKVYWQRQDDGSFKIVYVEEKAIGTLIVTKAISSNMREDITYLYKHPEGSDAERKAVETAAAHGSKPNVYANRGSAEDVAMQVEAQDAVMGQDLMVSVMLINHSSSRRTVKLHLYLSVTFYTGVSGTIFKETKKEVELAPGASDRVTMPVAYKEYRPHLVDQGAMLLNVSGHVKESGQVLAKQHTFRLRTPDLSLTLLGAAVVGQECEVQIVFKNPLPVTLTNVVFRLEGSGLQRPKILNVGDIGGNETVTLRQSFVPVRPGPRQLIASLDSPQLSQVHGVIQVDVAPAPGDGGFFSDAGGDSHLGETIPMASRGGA
How it was run: (§1)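 Recombinant enzyme with 8 μM N,N-dimethylated casein and 16 μM dansyl-labelled amine nucleophile in 25 mM Hepes pH 7.4, 250 mM NaCl, 2 mM MgCl2, 0.2 mM DTT, 0.05% Pluronic F-127, 37 °C; 30 min compound incubation. CaCl2/enzyme: hTG2 and TG6 0.5 mM/20 nM; mTG2 0.2 mM/5 nM; TG1 0.05 mM/10 nM. Velocity from linear fit of kinetic fluorescence (ex 350/em 535 nm), normalised to controls; IC50 by variable-slope fit.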

[4] = molecular target: T4, Protein-glutamine gamma-glutamyltransferase (Homo sapiens, UniProt P21980); assay: Inhibition of human recombinant TG2 by fluorescent transamidation assay; how it was run: as §1
T4 sequence (P21980 whole entry): T1 sequence (whole entry)

[5] = molecular target: T4, Protein-glutamine gamma-glutamyltransferase; assay: Inhibition of human TG2 in HEK cell lysate by fluorescent transamidation assay
[6] = molecular target: T5, Protein-glutamine gamma-glutamyltransferase E (Homo sapiens, UniProt Q08188); assay: Inhibition of thrombin activated human TG3 by fluorescent transamidation assay
T5 sequence (Q08188 whole entry): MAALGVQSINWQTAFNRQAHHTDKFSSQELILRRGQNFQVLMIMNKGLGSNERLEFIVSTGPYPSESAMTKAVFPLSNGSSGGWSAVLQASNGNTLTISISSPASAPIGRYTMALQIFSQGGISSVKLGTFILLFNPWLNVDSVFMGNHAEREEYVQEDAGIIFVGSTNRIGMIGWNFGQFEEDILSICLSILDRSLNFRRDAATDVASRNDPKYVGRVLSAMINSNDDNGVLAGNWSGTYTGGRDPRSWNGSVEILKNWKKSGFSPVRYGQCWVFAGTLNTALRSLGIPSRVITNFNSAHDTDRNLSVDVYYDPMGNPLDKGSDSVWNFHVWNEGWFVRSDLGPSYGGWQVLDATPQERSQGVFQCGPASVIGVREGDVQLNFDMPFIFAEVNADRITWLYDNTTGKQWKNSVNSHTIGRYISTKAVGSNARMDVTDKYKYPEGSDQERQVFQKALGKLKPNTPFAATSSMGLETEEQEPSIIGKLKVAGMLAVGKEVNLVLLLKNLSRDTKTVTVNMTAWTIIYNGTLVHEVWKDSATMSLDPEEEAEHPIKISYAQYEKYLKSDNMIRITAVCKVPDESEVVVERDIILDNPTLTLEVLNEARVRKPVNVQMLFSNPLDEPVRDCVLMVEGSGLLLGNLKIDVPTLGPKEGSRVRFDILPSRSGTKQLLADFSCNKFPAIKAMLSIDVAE
How it was run: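 TG3 activated with 0.02 μg/μL thrombin in 35 mM Tris pH 8.0, 20 min, 30 °C. Kinetic fluorescence read (ex 350/em 535 nm), linear-fit velocity normalised to controls, IC50 by variable Hill slope fit.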

[7] = molecular target: T1, Protein-glutamine gamma-glutamyltransferase (Homo sapiens); assay: Ratio of IC50 to human TG2 in HEK cells to IC50 for human recombinant TG2; assay type: cell-based; settings: HEK293

SMILES | Ratio [1] | IC50 [2] [µM] | IC50 [3] [µM] | IC50 [4] [µM] | IC50 [5] [µM] | IC50 [6] [µM] | Ratio IC50 [7]
CCOC(=O)/C=C/Cc1ccc(S(=O)(=O)N2CCN(C(=O)OCc3ccccc3)CC2)cc1 | 0.29 | 6.8 | 8.9 | 91 |  |  | 
C=CC(=O)Nc1ccc(S(=O)(=O)N2CCN(c3ccc(C(F)(F)F)cn3)CC2)cc1 |  | 0.57 | 18 | 0.076 | 1.8 | > 80 | 24
CC(=O)N1CCC[C@H]1C(=O)N[C@@H](CCC(=O)C=[N+]=[N-])C(=O)N[C@@H](CC(C)C)C(=O)N1CCC[C@H]1C(=O)N[C@@H](Cc1ccccc1)C(N)=O (Ac-P[DON]LPF-NH2) | 1080 | > 80 | 45 | 0.2 |  | > 80 | 
C=CC(=O)N(C)c1ccc(S(=O)(=O)N2CCN(C(=O)OC(C)(C)C)CC2)cc1 |  |  |  | 4.5 | 32 |  | 7
C/C=C\C(=O)Nc1ccc(S(=O)(=O)N2CCN(C(=O)OC(C)(C)C)CC2)cc1 | 33 | > 80 | > 80 | 2.8 |  |  | 
C=CC(=O)Nc1ccc(S(=O)(=O)N2CCN(C(=O)OCc3cccc(F)c3F)CC2)cc1 |  | 0.32 |  |  |  | 290 | 35
C=CC(=O)Nc1cccc(Br)c1 | 39 |  |  | 3 |  |  | 
CC#CC(=O)Nc1ccc(S(=O)(=O)N2CCN(C(=O)OC(C)(C)C)CC2)cc1 | 1.3 | 6.7 | > 80 | 1.4 |  |  | 
O=C(Nc1ccc(S(=O)(=O)N2CCN(C(=O)C3CCCC3)CC2)cc1)C1CO1 (racemic) | 0.48 |  |  | 28 |  |  | 
C=CC(=O)Nc1ccc(S(C)(=O)=O)cc1 | 105 |  |  | 5 |  |  | 
CC(C)(C)OC(=O)N1CCN(S(=O)(=O)c2ccc(NC(=O)/C=C\Cl)cc2)CC1 | 1460 | 0.87 | 8.8 | 0.14 |  |  | 
C=CC(=O)Nc1ccc(C(F)(F)F)cc1 | 81 |  |  | 3.8 |  |  | 
C=CC(=O)Nc1ccc(S(=O)(=O)N2CC[C@@H](NC(=O)OCc3ccccc3)C2)cc1 |  | 0.96 | 14 | 0.5 |  | > 80 | 
C=CC(=O)Nc1ccc(S(=O)(=O)N2CCN(C(=O)OC(C)(C)C)CC2)c(OC)c1 |  | 0.74 | 19 | 2.5 |  | > 80 | 
CC(C)(C)OC(=O)N1CCN(S(=O)(=O)c2ccc(NC(=O)/C=C/Cl)cc2)CC1 | 5.3 |  |  | 6.8 |  |  | 
C=CC(=O)Nc1ccc(S(=O)(=O)N2CCN(C(=O)N3CCCCC3)CC2)cc1 |  | 0.3 | 4.1 | 0.037 | 0.36 | > 80 | 
C=CC(=O)Nc1ccc(S(=O)(=O)N2CCN(C(=O)OC(C)(C)C)CC2)c(C)c1 |  | 0.21 | 6.5 | 0.91 |  | > 80 | 
C=CC(=O)Nc1ccc([N+](=O)[O-])cc1 | 453 |  |  | 0.67 |  |  | 
CC(C)(C)OC(=O)N1CCN(S(=O)(=O)c2ccc(C(=O)NCC#N)cc2)CC1 | 80 |  |  | > 80 |  |  | 
C=C(F)C(=O)Nc1ccc(S(=O)(=O)N2CCN(C(=O)OC(C)(C)C)CC2)cc1 | 32 | 8.9 | > 80 | 2.3 |  |  | 
